ChEMBL document CHEMBL1157302, “Quinone reductase induction as a biomarker for cancer chemoprevention” (J Nat Prod, 2006)
pIC50: −log10 of the molar value. Activity calls are given as the source filed them. The calls are words filed in the database; no cut-off is given here.

Experiments:
[1] = Inhibition of mouse Hepa-1c1c7 cells assessed as cell viability; format: functional, cell-based
In short: (§1)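 Cell viability of wild-type and both mutant Hepa 1c1c7 lines measured alongside QR induction; IC50 = half-maximal inhibitory concentration of viability, mean ± SD, n = 2.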

[2] = test system: HepG2; test: Induction of antioxidant response element activity in human HepG2 cells at 10 uM by luciferase based chemiluminescence assay; format: functional, cell-based
In short: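 HepG2 human hepatoma cells stably transfected with an ARE-luciferase plasmid were treated with test agent at 10 µM, with DMSO (0.5% final) as vehicle control. Luciferase was read by chemiluminescence and expressed as fold induction over control, as means of three determinations ± SD. Significance was tested by Student's t-test (p < 0.05).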

[3] = Inhibition of mouse Hepa-1c1c7 TAOc1Bprc1 mutant cells assessed as cell viability; format: functional; in short: as §1
[4] = Inhibition of mouse Hepa-1c1c7 Bprc1 mutant cells assessed as cell viability; format: functional; in short: as §1
[5] = Chemoprevention index, ratio of IC50 for mouse Hepa-1c1c7 cells to drug level required to double specific NADPH:quinone reductase activity in mouse Hepa-1c1c7 cells; format: functional
In short: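 QR induction measured in wild-type Hepa 1c1c7 murine hepatoma cells and two mutant lines (one lacking a functional Ah receptor, one unable to move receptor–ligand complex to the nucleus) by a previously described method; concentrations 2-30 µM; CD = concentration doubling specific QR activity; chemoprevention index = cell-viability IC50 divided by CD.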

[6] = Chemoprevention index, ratio of IC50 for mouse Hepa-1c1c7 TAOc1Bprc1 mutant cells to drug level required to double specific NADPH:quinone reductase activity in mouse Hepa-1c1c7 TAOc1Bprc1 mutant cells; format: functional
In short: (§2)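 Hepa 1c1c7 mutant lines; the index is the IC50 for cell viability (half-maximal inhibition; mean ± SD, n = 2) divided by the concentration that doubles QR specific activity (CD) in the same mutant line.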

[7] = test system: Rattus norvegicus; test: Toxicity in DMBA-induced mammary carcinogenesis in Sprague-Dawley rat assessed as necropsy up to 20000 mg/kg administered 7 days pre-DMBA challenge continued for 7 days post-DMBA challenge assessed after 120 days; format: organism-based; parameters: dose 20000 mg/kg; settings: in vivo, 2880 h
In short: (§3)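 Dose-finding prior to tumor study: diets with 1000, 2000, 3000, 4000, 5000 and 20 000 mg/kg diet; toxicity judged by body weight change and necropsy.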

[8] = Chemoprevention index, ratio of IC50 for mouse Hepa-1c1c7 Bprc1 mutant cells to drug level required to double specific NADPH:quinone reductase activity in mouse Hepa-1c1c7 Bprc1 mutant cells; format: functional; in short: as §2
[9] = Inhibition of 7,12-dimethylbenz[a]anthracene-induced preneoplastic lesions in a mouse mammary gland culture at 10 ug/mL; format: functional
[10] = test system: HepG2; test: Induction of antioxidant response element activity in human HepG2 cells by luciferase based chemiluminescence assay; format: functional, cell-based
In short: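 HepG2 human hepatoma cells stably transfected with an ARE-luciferase plasmid; treated with 1.9-30 µM test agent, 10 µM 4′-bromoflavone or 10 µM sulforaphane positive controls, DMSO 0.5% final as vehicle control; chemiluminescence luciferase read-out as fold over control; mean of three determinations ± SD, Student's t-test p < 0.05.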

[11] = test system: Rattus norvegicus; test: Toxicity in DMBA-induced mammary carcinogenesis in Sprague-Dawley rat assessed as body weight changes up to 20000 mg/kg administered 7 days pre-DMBA challenge continued for 7 days post-DMBA challenge assessed after 120 days; format: organism-based; parameters: dose 20000 mg/kg; settings: in vivo, 2880 h; in short: as §3
[12] = test system: HepG2; test: Cytotoxicity against human HepG2 cells at 7.5 to 30 uM; format: functional, cell-based
[13] = test system: Rattus norvegicus; test: Inhibition of DMBA-induced mammary carcinogenesis in Sprague-Dawley rat assessed as increase in tumor latency at 5000 mg/kg administered 7 days pre-DMBA challenge continued for 7 days post-DMBA challenge assessed after 120 days; format: functional, organism-based; parameters: dose 5000 mg/kg
In short: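 Female Sprague-Dawley rats given DMBA, as described previously; test agent in diet at 2500 or 5000 mg/kg diet from 7 days before to 7 days after DMBA, then unsupplemented diet; 20 rats/group; tumor latency, incidence over 120 days and body weight recorded.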

Structure (SMILES)	pIC50 [1]	Activity [2]	pIC50 [3]	pIC50 [4]	Ratio [5]	Ratio [6]	Activity [7]	Ratio [8]	inhibition at 10 µg/mL [9] [%]	Activity [10]	Activity [11]	Activity [12]	Activity [13]
O=c1cc(-c2ccc(Br)cc2)oc2ccccc12	< 4.20	Active	< 4.20	< 4.20	>2700	–	–	–	–	–	–	–	–
O=C(/C=C/c1ccc(O)cc1)c1ccc(O)cc1O [ISOLIQUIRITIGENIN]	4.71	–	4.66	4.79	11	10	Non-toxic	2	76	Dose-dependent effect	Non-toxic	inactive	Active
C[S+]([O-])CCCCN=C=S (centres undefined) [SULFORAPHANE]	5.20	Active	5.23	5.12	21	18	–	16	–	–	–	–	–
